Measured values taken from ChEMBL document CHEMBL1157870, “Synthesis of 3-((2,4-dichlorophenoxy)methyl)-1,2,4-triazolo(thiadiazoles and thiadiazines) as anti-inflammatory and molluscicidal agents” (Eur J Med Chem, 2010).

Columns and labels:
[1] = system: Biomphalaria alexandrina; assay: Molluscicidal activity against Biomphalaria alexandrina assessed as mortality at 10 ppm after 24 hrs; type: organism-based; conditions: in vivo
In short: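 Compounds dissolved with a few drops of Tween 20 and 2 mL DMSO, then diluted with untreated Nile raw water to 1, 5 or 10 ppm in aerated glass jars. Ten snails per concentration held 24 h at 25 °C. Mean number killed over three repeats recorded. Controls received Tween 20/DMSO in water; Bayluscide served as reference. Follows WHO guidelines, modified.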

[2] = system: Rattus norvegicus; assay: Antiinflammatory activity against carrageenan-induced paw edema in po dosed rat administered 1 hr before carrageenan challenge assessed after 1 hr; type: functional
In short: (§1)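 Rats of about 200 g dosed orally; 1 h later, 1 mg carrageenan in […] physiological solution injected subplantar into the hind left paw. Paw volume measured hourly for 4 h by plethysmometer, dipping the paw in 0.45% saline. Read-out is % change in paw volume versus baseline, given as % inhibition of oedema ± S.E. Indomethacin served as reference.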

[3] = system: Rattus norvegicus; assay: Antiinflammatory activity against carrageenan-induced paw edema in po dosed rat administered 1 hr before carrageenan challenge assessed after 2 hrs; type: functional; in short: as §1
[4] = system: Rattus norvegicus; assay: Antiinflammatory activity against carrageenan-induced paw edema in po dosed rat administered 1 hr before carrageenan challenge assessed after 3 hrs; type: functional; in short: as §1
[5] = system: Rattus norvegicus; assay: Antiinflammatory activity against carrageenan-induced paw edema in po dosed rat administered 1 hr before carrageenan challenge assessed after 4 hrs; type: functional; in short: as §1

In the case of `Clc1ccc(OCc2nnc3snnn23)c(Cl)c1`, the Activity [1] is reported as “Toxic”, the “inhibition (INH)” value [2] is reported as 70.78% and the “inhibition (INH)” value [3] is reported as 94.8%. For the same molecule, the “inhibition (INH)” value [4] was 108.482% and the “inhibition (INH)” value [5] was 74.03%.

`Clc1ccc(OCc2nnc3n2N=C(c2ccccc2)CS3)c(Cl)c1` was tested, and the “inhibition (INH)” value [2] was 27.66%, the “inhibition (INH)” value [3] was 45.62% and the “inhibition (INH)” value [4] was 60.42%. The “inhibition (INH)” value [5] was 48.51%.

In the case of `Clc1ccc(OCc2nnc3sc(-c4ccco4)nn23)c(Cl)c1`, the “inhibition (INH)” value [2] is reported as 51.38%, the “inhibition (INH)” value [3] is reported as 54.62% and the “inhibition (INH)” value [4] is reported as 99.24%. For the same molecule, the “inhibition (INH)” value [5] was 93.97%.

`Clc1ccc(OCc2nn3c(COc4ccc(Cl)cc4Cl)nnc3s2)c(Cl)c1` was tested, and the “inhibition (INH)” value [2] was 26.95%, the “inhibition (INH)” value [3] was 48.4% and the “inhibition (INH)” value [4] was 63.15%. The “inhibition (INH)” value [5] was 58.48%.

In the case of `O=[N+]([O-])c1ccc(-c2nn3c(COc4ccc(Cl)cc4Cl)nnc3s2)c([N+](=O)[O-])c1`, the “inhibition (INH)” value [2] is reported as 32.16%, the “inhibition (INH)” value [3] is reported as 66.06% and the “inhibition (INH)” value [4] is reported as 68.04%. The “inhibition (INH)” value [5] was 63.95%.

For `COc1ccc(-c2nn3c(COc4ccc(Cl)cc4Cl)nnc3s2)cc1`, the “inhibition (INH)” value [2] was 26.75%, the “inhibition (INH)” value [3] was 46.22% and the “inhibition (INH)” value [4] was 56.34%. The “inhibition (INH)” value [5] was 44.34%.

With `Nn1c(S)nnc1COc1ccc(Cl)cc1Cl` the Activity [1] was “Toxic”, the “inhibition (INH)” value [2] was 50% and the “inhibition (INH)” value [3] was 60.3%. For the same molecule, the “inhibition (INH)” value [4] was 102.8511% and the “inhibition (INH)” value [5] was 81.75%.

With `Clc1ccc(OCc2nnc3n2N=C(c2cc4ccccc4o2)/C(=C/c2cn(-c4ccccc4)nc2-c2cc4ccccc4o2)S3)c(Cl)c1` the “inhibition (INH)” value [2] was 29.71%, the “inhibition (INH)” value [3] was 41.32% and the “inhibition (INH)” value [4] was 59.66%. For the same molecule, the “inhibition (INH)” value [5] was 35.78%.

In the case of `COc1ccc2c(c1)c(CC(=O)O)c(C)n2C(=O)c1ccc(Cl)cc1` [INDOMETHACIN], the “inhibition (INH)” value [2] is reported as 24.8%, the “inhibition (INH)” value [3] is reported as 20.97% and the “inhibition (INH)” value [4] is reported as 26.29%. For the same molecule, the “inhibition (INH)” value [5] was 20.19%.

`O=C(Nc1ccc([N+](=O)[O-])cc1Cl)c1cc(Cl)ccc1O` [NICLOSAMIDE] was tested, and the Activity [1] was “Toxic”.
